This is a sample that favours compounds with a hit; in the whole collection about 5.5% have one here.
STAT1 inh – STAT1 signaling inhibitors, primary screen, cell-based, HTS, luciferase reporter; NIH 3T3 STAT1-luciferase reporter, IFN-gamma, luminescence; 200,000 tested, 0.35% active; inhibition, % at 5.5 µM;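 active means inhibition above a set limit, the mean inhibition across all tested compounds plus 3 SD, cut at about 34% in these data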;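 further: 0% = IFN-gamma with DMSO and 100% = IFN-gamma with 300 µM nifuroxazide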
HSV replic up – enhancers of HSV replication in host cells, fold increase, host cell viability; AID 1956, 2009; 220,000 tested, 0.005% active; HSV replication augmentation in cells; maximum fold increase; in the data active means maximum fold increase above about 1.5; inconclusive means no clear call, values can overlap the other calls; tested in PC3 cells
STAT3 blocker – IL-6 driven STAT3 reporter inhibitors, primary screen, U3A cells, luciferase, luminescence, MLSCN library; AID 862, 2007; inhibition, % at 5.5 µM; 190,000 tested, 0.89% active; IL-6 STAT3-luciferase reporter; host cell line lacks STAT1;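 active means inhibition above the mean inhibition across all screened compounds plus 3 SD, cut at about 44% in these data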;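 further: 0% = DMSO only wells and 100% = 100 µM nifuroxazide control wells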
STAT3 activator – IL-6 driven STAT3 reporter potentiators, primary screen, U3A cells, luciferase, luminescence, MLSCN library; IL-6 STAT3-luciferase reporter; 100% = signal with IL-6 EC80 alone; activation (% of control), % at 5.6 µM; 190,000 tested, 0.91% active; AID 871, 2007;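 active means activation above the screen-wide mean of compound activation plus 3 SD, cut at about 130% in these data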;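 further: 0% = background luminescence of wells with medium and substrate only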
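System – human U3A cells carrying STAT3-luciferase construct · Probe or stimulus – Interleukin-6, 33 ng/mL · Schedule – compound 1 h, then IL-6 6 h at 37 °C · Signal – luminescence from STAT3-driven luciferase reporter · Evaluation – percent of IL-6-only median luminescence · Benchmarks – IL-6-only high control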
KCC2 mod – KCC2 cotransporter modulators, thallium flux, primary screen, cell-based, HEK293 KCC2, FluoZin-2 fluorescence, MLSMR; Solute carrier family 12 member 5 (Homo sapiens), Q9H2X9; KCC2 cells, thallium flux FluoZin-2 fluorescence; B-score of Tl+ flux slope (higher = more flux/activation; lower = inhibition) at 10 µM; 190,000 tested, 2.2% active;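 active means thallium flux slope and its plate-corrected score both differing from the plate sample mean at a set confidence after two filtering rounds, in either direction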;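 further: slope of fluorescence scaled to starting intensity during 10 to 20 s after thallium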
Target sequence (Q9H2X9 whole entry, looked up): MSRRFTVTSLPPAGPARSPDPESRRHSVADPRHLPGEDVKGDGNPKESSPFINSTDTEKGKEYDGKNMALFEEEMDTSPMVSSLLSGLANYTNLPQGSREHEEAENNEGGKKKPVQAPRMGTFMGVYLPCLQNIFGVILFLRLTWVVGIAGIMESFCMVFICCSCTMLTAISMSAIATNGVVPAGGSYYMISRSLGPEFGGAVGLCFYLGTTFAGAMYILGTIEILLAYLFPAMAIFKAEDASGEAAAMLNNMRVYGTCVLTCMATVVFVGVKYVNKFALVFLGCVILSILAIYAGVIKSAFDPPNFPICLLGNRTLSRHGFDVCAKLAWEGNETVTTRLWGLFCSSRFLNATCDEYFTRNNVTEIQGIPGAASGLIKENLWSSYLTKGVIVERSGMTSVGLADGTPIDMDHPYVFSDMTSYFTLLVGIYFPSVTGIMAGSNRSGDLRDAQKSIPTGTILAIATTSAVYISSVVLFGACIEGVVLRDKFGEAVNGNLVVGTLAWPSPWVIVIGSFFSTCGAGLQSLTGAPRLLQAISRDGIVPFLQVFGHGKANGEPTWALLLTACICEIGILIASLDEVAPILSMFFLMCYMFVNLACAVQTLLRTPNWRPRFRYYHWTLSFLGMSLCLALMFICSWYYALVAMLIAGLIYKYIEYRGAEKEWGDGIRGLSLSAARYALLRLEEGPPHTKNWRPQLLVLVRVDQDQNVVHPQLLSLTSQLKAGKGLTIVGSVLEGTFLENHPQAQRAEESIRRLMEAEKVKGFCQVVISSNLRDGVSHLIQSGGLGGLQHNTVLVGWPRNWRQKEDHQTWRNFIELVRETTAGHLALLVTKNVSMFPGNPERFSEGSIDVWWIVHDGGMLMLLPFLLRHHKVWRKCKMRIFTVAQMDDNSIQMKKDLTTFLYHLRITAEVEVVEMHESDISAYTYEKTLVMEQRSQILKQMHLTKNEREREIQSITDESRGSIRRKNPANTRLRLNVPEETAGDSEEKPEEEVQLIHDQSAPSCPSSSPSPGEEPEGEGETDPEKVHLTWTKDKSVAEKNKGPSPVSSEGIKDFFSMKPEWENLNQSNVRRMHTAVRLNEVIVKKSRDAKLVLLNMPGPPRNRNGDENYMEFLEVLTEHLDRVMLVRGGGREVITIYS
STAT1 activator – STAT1 signaling activators, primary screen, cell-based, HTS, luciferase reporter. activation (% of control), % at 5.5 µM. 200,000 tested, 2.6% active. NIH 3T3 STAT1-luciferase reporter, IFN-gamma, luminescence; 100% = IFN-gamma alone, no compound;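 active means activation above the screen-wide mean activation plus 3 SD, cut at about 130% in these data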;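 further: raw ratio to IFN-gamma control signal so 100% means no change and 0% no light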
KCC2 secondary – KCC2 modulators in sodium-free buffer, confirmation, cell-based, HEK293 KCC2, thallium flux, secondary assay | shares compounds with KCC2 mod | normalised thallium flux (F/F0 slope) at 10 µM | 3,700 tested, 15% active | FluoZin2 fluorescence; hits give high values;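 active means thallium flux slope above the same plate's solvent-only control mean plus 3 SD; inconclusive means the two replicate wells disagree; inactive means no significant difference from solvent-only control wells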
KCC2 bumet counter – thallium flux persisting under bumetanide in KCC2 cells, confirmation, counter-screen for KCC2 modulator project, cell-based, HEK293 KCC2, FluoZin2, secondary assay 3; shares compounds with KCC2 mod; 3,700 tested, 49% active; normalized thallium flux at 10 µM; HEK293-KCC2 + bumetanide/ouabain; hits give high values;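 active means thallium entry rate above the same plate's blocked-transporter control wells by more than 3 SD; inconclusive means the two repeat wells disagree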;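 further: raw slope of fluorescence over initial fluorescence between 10 and 20 s after thallium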
KCC2 secondary2 – KCC2 modulators without ouabain present, confirmation, cell-based, HEK293 KCC2, thallium flux, FluoZin2, secondary assay 2. shares compounds with KCC2 mod. thallium flux FluoZin2 fluorescence; actives lie on both sides; F/F0 rise rate, 10–20 s post-thallium. normalized thallium flux at 10 µM. 3,700 tested, 23% active;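 active means thallium flux slope more than 3 SD above or below the plate's solvent-only control mean, mostly below; inconclusive means the two repeat wells disagreed; inactive means no significant shift from solvent-only controls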;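 further: raw slope with 0.1% DMSO as baseline and bumetanide as block control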
HEK counter1 – thallium flux modulation in parental HEK cells, confirmation, counter-screen for KCC2 modulator project, cell-based, counterscreen 1 | shares compounds with KCC2 mod | HEK293 parental cells, thallium flux FluoZin2, ouabain; baseline-ratio fluorescence slope, 10–20 s after thallium | thallium flux rate (normalised fluorescence) at 10 µM | 3,700 tested, 46% active | AID 1716, 2009;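 active means thallium flux rate significantly above the same plate's solvent-only control wells, beyond their mean plus 3 SD; inconclusive means the two replicate wells gave conflicting results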
KCC2 retest ouab – KCC2 inhibitors and activators, ouabain retest, confirmation, HEK-KCC2 cells; shares compounds with KCC2 mod; HEK293-KCC2, thallium flux FluoZin2 fluorescence; bidirectional: low = inhibitor, high = activator; raw Tl+ flux slope (below DMSO = inhibition, above = activation) at 10 µM; 3,700 tested, 48% active;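 active means thallium flux slope beyond 3 SD from same-plate DMSO control mean in most replicates, usually higher, sometimes lower; inconclusive means repeat tests gave conflicting results; inactive means no significant difference from controls in most replicates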;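 further: slope of initial-normalized fluorescence between seconds 10 and 20 after thallium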
HEK293 Tl flux2 – native HEK Tl+ uptake effects, second counter-screen – HEK cells, counterscreen 2, counter-screen for KCC2 modulator project, confirmation. AID 1718, 2009. 3,700 tested, 33% active. HEK293 parental, thallium flux FluoZin-2 fluorescence slope. thallium flux slope at 10 µM. shares compounds with KCC2 mod;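 active means thallium flux slope above the same plate's solvent-control mean plus 3 SD in both duplicate wells; inconclusive means duplicate wells that disagreed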;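 further: run without ouabain in cells lacking the KCC2 cotransporter; slope of fluorescence scaled to its starting value between 10 and 20 s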
* hit, by the source's call; i = inactive; ? = inconclusive; · = no result shown.

SMILES | STAT1 inh | HSV replic up | STAT3 blocker | STAT3 activator | KCC2 mod | STAT1 activator | KCC2 secondary | KCC2 bumet counter | KCC2 secondary2 | HEK counter1 | KCC2 retest ouab | HEK293 Tl flux2
COc1ccc2c(c1)C(=O)[C@@H](O)[C@H](c1ccc(OC)c(Br)c1)O2 | -6 | i | 8 | 91 | 6* | 106 | 0.0084 | 0.014* | 0.031 | 0.02* | ? | 0.011
O=C(c1ccc(COc2ccccc2Br)o1)N1CCN(c2ccccn2)CC1 | 1 | i | 10 | 95 | -6.5* | 99 | ? | ? | 0.032 | 0.0058* | 0.013* | 0.011
CC(=O)Nc1ccc(S(=O)(=O)N2CCCC(C(=O)O)C2)cc1 (centres undefined) | -3 | i | 2 | 100 | 0.86 | 102 | · | · | · | · | · | ·
COC(=O)c1ccccc1NC(=O)CSc1ccc(C)cc1 | 8 | i | 10 | 92 | -4.3* | 93 | 0.0083 | ? | 0.033 | 0.0063 | 0.02 | 0.01
O=C(Nc1nc(-c2ccccn2)cs1)c1ccc(Cl)s1 | 0 | i | -10 | 108 | 37* | 101 | 0.0056 | 0.06* | 0.06* | 0.06* | 0.054* | 0.063*
COC(=O)C[N+](C)(C)CC#Cc1ccccc1 | -2 | i | 0 | 98 | 0.014 | 102 | · | · | · | · | · | ·
O=C(Nc1ccc2c(c1)OCCO2)c1ccc(CN2CCOCC2)cc1 | -21 | i | 3 | 102 | 0.012 | 119 | · | · | · | · | · | ·
Cc1ccc(CNC(=O)C2CCCN(c3nn4c(=O)cc(C)nc4s3)C2)cc1 (centres undefined) | -4 | i | 5 | 100 | 0.66 | 101 | · | · | · | · | · | ·
Cc1nc2scc(-c3ccc(Cl)cc3)c2c(=O)o1 | -9 | i | 5 | 96 | · | 104 | 0.0094 | 0.0067 | 0.033 | 0.004 | 0.019 | 0.011
CCOC(=O)N1CCN(C(=O)CCCn2c(=S)[nH]c3ccc(Br)cc3c2=O)CC1 | 10 | i | 7 | 100 | 8.7* | 91 | 0.0078 | 0.0089* | 0.027 | 0.0097* | 0.02 | 0.011
COc1ccc(-c2cc(C(F)(F)F)n3nc(C(=O)Nc4cc(C)on4)cc3n2)cc1OC | 2 | · | 12 | 94 | 0.69 | 98 | · | · | · | · | · | ·
C/C(=N\NC(=O)c1ccc([N+](=O)[O-])c(C)c1)c1ccccc1Cl | -6 | i | 0 | 98 | 12* | 108 | ? | 0.046* | 0.038 | ? | 0.041* | ?
O=C(Cc1ccc(-n2cccc2)cc1)N1CCN(c2ccccc2F)CC1 | 4 | · | -2 | 106 | -6.8* | 96 | 0.0078 | 0.0055 | 0.032 | 0.0038 | 0.016* | 0.012
O=C(NNc1ncc(C(F)(F)F)cc1Cl)c1ccc(Cl)c(Cl)c1 | · | i | · | · | · | · | · | · | · | · | · | ·
O=C(CN1CCCCC1)N/N=C/c1cc2ccccc2nc1Cl | -4 | i | 7 | 98 | -0.22 | 104 | · | · | · | · | · | ·
O=C(CSc1nnc(CNc2ccc(F)cc2)o1)N1c2ccccc2Sc2ccccc21 | -1 | i | 8 | 97 | 0.025 | 101 | · | · | · | · | · | ·
N#Cc1nc(Cc2cccc3ccccc23)oc1N1CCOCC1 | -5 | i | 2 | 102 | -6* | 104 | 0.0068 | 0.0044 | 0.022* | 0.0075 | 0.012* | 0.01
CC(C)c1ccc(OCC(=O)NNC(=O)c2cnccn2)cc1 | · | i | · | · | 5.7* | · | 0.0076 | 0.011* | 0.033 | 0.012* | 0.024* | 0.015*
CCOc1ccc(CCNC(=O)C2CCC(=O)N2CCc2ccccc2)cc1OCC (centres undefined) | 12 | i | 2 | 99 | · | 89 | 0.016 | 0.004 | 0.031 | 0.0069 | 0.016 | 0.0098
O=C(Cn1cnc2c(nnn2Cc2ccc(Cl)cc2)c1=O)NCc1ccco1 | 2 | i | -9 | 111 | -2.8 | 98 | · | · | · | · | · | ·
C=CCn1c(SCC(=O)c2ccccc2)nnc1-c1ccc2c(c1)OCO2 | 6 | · | 2 | 100 | -2.3 | 96 | 0.01 | 0.0068 | 0.033 | 0.0075 | 0.021 | ?
O=C(OCC(=O)N1CCc2ccccc2C1)c1ccc(N2CCOCC2)c([N+](=O)[O-])c1 | 5 | i | -1 | 97 | -4.3* | 95 | 0.0056 | 0.005 | 0.022* | 0.0072 | ? | 0.011
CCOc1cc(Br)ccc1S(=O)(=O)NCc1ccccc1 | 3 | · | 14 | 93 | · | 97 | 0.007 | 0.0051 | 0.024* | 0.0074 | 0.016* | 0.01
COCCn1c(NCc2ccco2)nc2c1c(=O)[nH]c(=O)n2C | 2 | i | 11 | 95 | · | 98 | · | · | · | · | · | ·
O=C(Nc1nc2c(Br)cc(Br)cc2c(=O)s1)C1CCC1 | · | i | · | · | 9.9* | · | 0.024* | 0.041* | 0.034 | 0.027* | 0.044* | 0.015*
O=S(=O)(Nc1c(S(=O)(=O)c2ccccc2)c2nc3ccccc3nc2n1C1CCCCC1)c1ccccc1 | 9 | · | -26 | 120 | -4.3* | 91 | 0.0083 | 0.006 | 0.034 | 0.0039 | ? | 0.012
O=C(Oc1ccc(Br)cc1)c1n[nH]c(=O)c2ccccc12 | 8 | i | 6 | 95 | 0.71 | 92 | · | · | · | · | · | ·

Compound activity (PubChem)
